In brackets after ≈: the same amount, converted by molar mass.
What was measured:
Type in all cases: functional
Staphylococcus aureus [1] = test: Antimicrobial activity against Staphylococcus aureus ATCC 29213 assessed as growth inhibition after 20 to 24 hrs by broth microdilution method
Procedure, shortened: (§1)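 CLSI broth microdilution in Mueller Hinton broth supplemented with 20 mg/L CaCl2 and 10 mg/L MgCl2. Cells from frozen stocks were seeded at 5 × 10^5 cfu/mL and incubated at 37 °C, then read after 20−24 h. The MIC is the lowest concentration giving complete suppression of visible growth.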

Streptococcus pyogenes = test: Antimicrobial activity against Streptococcus pyogenes 49 assessed as growth inhibition after 20 to 24 hrs by broth microdilution method
Procedure, shortened: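 Streptococcus pyogenes was grown in Todd Hewitt broth and tested by CLSI broth microdilution. The MIC is the lowest concentration causing complete suppression of visible growth.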

Staphylococcus aureus [2] = test: Antimicrobial activity against Staphylococcus aureus ATCC 6538P assessed as growth inhibition after 20 to 24 hrs by broth microdilution method; procedure, shortened: as §1
Micrococcus luteus = test: Antimicrobial activity against Micrococcus luteus 108 assessed as growth inhibition after 20 to 24 hrs by broth microdilution method; procedure, shortened: as §1
Bacillus subtilis = test: Antimicrobial activity against Bacillus subtilis 168 assessed as growth inhibition after 20 to 24 hrs by broth microdilution method; procedure, shortened: as §1

MIC (Staphylococcus aureus [1]) [µg/mL] | MIC (Streptococcus pyogenes) [µg/mL] | MIC (Staphylococcus aureus [2]) [µg/mL] | MIC (Micrococcus luteus) [µg/mL] | MIC (Bacillus subtilis) [µg/mL] | SMILES
2 (≈ 4.62 µM) | 16 (≈ 37 µM) | 2 (≈ 4.62 µM) | 8 (≈ 18.5 µM) | 8 (≈ 18.5 µM) | C=C1C(=O)[C@]2(OC)C(=O)O[C@@]34C[C@H](C)C(C(=O)O)=C[C@@H]3CCC[C@@H](C)C[C@@H](C)[C@H]1O[C@H]24 (relative stereo)
64 (≈ 143 µM) | 8 (≈ 17.8 µM) | 32 (≈ 71.3 µM) | 8 (≈ 17.8 µM) | 128 (≈ 285 µM) | C=C1C(=O)[C@]2(OC)C(=O)O[C@@]34C[C@H](C)C(C(=O)O)=C[C@@H]3CCC[C@@H](C)[C@H](O)[C@@H](C)[C@H]1O[C@H]24 (relative stereo)

SMILES | MIC (Staphylococcus aureus [1]) [µg/mL] | MIC (Streptococcus pyogenes) [µg/mL] | MIC (Staphylococcus aureus [2]) [µg/mL] | MIC (Micrococcus luteus) [µg/mL] | MIC (Bacillus subtilis) [µg/mL]
CN[C@H](CC(C)C)C(=O)N[C@H]1C(=O)N[C@@H](CC(N)=O)C(=O)N[C@H]2C(=O)N[C@H]3C(=O)N[C@H](C(=O)N[C@H](C(=O)O)c4cc(O)cc(O)c4-c4cc3ccc4O)[C@H](O)c3ccc(c(Cl)c3)Oc3cc2cc(c3O[C@@H]2O[C@H](CO)[C@@H](O)[C@H](O)[C@H]2O[C@H]2C[C@](C)(N)[C@H](O)[C@H](C)O2)Oc2ccc(cc2Cl)[C@H]1O [VANCOMYCIN] |  |  |  | 0.125 (≈ 0.0863 µM) | 0.25 (≈ 0.173 µM)

— ChEMBL document CHEMBL2163285, “Chrolactomycins from the actinomycete actinospica” (2012)
